A short description of data set [1]: Metabolic stability by incubation with human liver microsomes. The data set is classed as ADME, Microsome. In outline:
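Human liver microsomes (4 mg protein/mL) incubated with compound at 23 µM, 37 ± 1 °C, in 50 mM potassium phosphate pH 7.4 with 3 mM MgCl2 and 1 mM EDTA. Sampled at 0, 90 and 180 min; half-life calculated from loss of parent compound.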
Background: Liver microsomes are a subcellular fraction often used to study metabolism.

A short description of data set [2]: Metabolic stability by incubation with human hepatocytes. In kind it is ADME, cell-based, Liver, Hepatocyte. In outline:
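Compounds at 23 µM incubated separately with pooled (n = 2) cryopreserved human hepatocytes (2 million cells/mL) in phenol-red-free Waymouth's medium with FBS 4.5%, insulin, glutamine 3.6 mM, pyruvate 4.5 mM, dexamethasone 0.9 µM; 1% methanol. Samples at 0, 180, 360 min quenched in acetonitrile, protein spun off. Half-life from parent disappearance.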

Data set [3] has as its target Sodium-dependent noradrenaline transporter (Homo sapiens, UniProt P23975). The data set is described as follows: Inhibition of reuptake of Norepinephrine.
Data set [4] has as its system Rattus norvegicus. The data set is described as follows: Effect on latency in tail flick in rat after 1,2,4 and 8 hrs of administration of 50 mg/kg, ip. The data set is classed as functional, organism-based. More on the design: dose 50 mg/kg. In outline:
(§1)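 Rat tail-flick model; single intraperitoneal dose of 50 mg/kg, with 5 mg/kg ip morphine and saline as controls. Tail-flick latency (s) read at 1, 2, 4 and 8 h after dosing. n = 9–10 per group; significance vs control by Dunnett's test (p<0.05, p<0.01).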

For data set [5], the system named is Rattus norvegicus. The data set is described as follows: Effect on latency in tail flick in rat after 1 and 2 hrs of administration of 50 mg/kg, ip. In kind it is functional, organism-based. Also on record: dose 50 mg/kg. The following applies: tested as the 2H-labelled form. In outline: as §1

The source made the active and inactive calls. Where only a bound is given, the exact number is not on record here.

Sodium-dependent noradrenaline transporter, sequence (P23975 whole entry): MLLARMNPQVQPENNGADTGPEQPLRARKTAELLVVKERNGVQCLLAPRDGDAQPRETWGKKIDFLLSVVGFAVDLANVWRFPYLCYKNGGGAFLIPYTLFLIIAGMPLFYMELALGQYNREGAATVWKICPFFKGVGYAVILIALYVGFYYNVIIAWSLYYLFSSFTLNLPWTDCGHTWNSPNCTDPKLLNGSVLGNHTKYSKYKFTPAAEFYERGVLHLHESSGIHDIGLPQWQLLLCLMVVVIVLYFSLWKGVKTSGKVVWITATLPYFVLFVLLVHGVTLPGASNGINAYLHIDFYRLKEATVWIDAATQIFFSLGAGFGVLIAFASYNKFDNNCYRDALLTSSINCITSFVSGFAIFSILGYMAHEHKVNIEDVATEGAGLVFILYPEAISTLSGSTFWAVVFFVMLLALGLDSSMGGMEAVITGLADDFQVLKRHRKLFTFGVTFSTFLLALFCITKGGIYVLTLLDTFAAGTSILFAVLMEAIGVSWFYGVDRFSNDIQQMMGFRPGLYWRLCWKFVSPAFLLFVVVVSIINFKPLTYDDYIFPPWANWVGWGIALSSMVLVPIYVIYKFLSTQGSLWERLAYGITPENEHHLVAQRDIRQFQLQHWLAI

Broadly, the half-life is the time needed for the level to fall by half in the phase considered. A word on the IC50: it is the point on the concentration scale where inhibition reaches its midpoint. The low end stands for greater potency, the high end for weaker potency. With `[2H]C([2H])([2H])Oc1cccc([C@@]2(O)CCCC[C@@H]2CN(C([2H])([2H])[2H])C([2H])([2H])[2H])c1`, the half-life stood at 120 h in data set [1] and 60.2 h in data set [2]. For the same molecule, inhibition in data set [3] was half-maximal at 2 µM (IC50).

For `COc1cccc([C@@]2(O)CCCC[C@@H]2CN(C)C)c1` [TRAMADOL], the results for the half-life in data set [1] and in data set [2] were 12.3 h and 16.1 h, respectively. Also, the result in data set [4], in data set [4] (tested as the 2H-labelled form) and in data set [5] was Active. Also, in data set [3], the IC50 was determined as 0.79 µM.

For `[2H]C([2H])([2H])Oc1cccc([C@@]2(O)CCCC[C@@H]2CN(C)C)c1`, the results for the half-life in data set [1] and in data set [2] were 12.4 h and 22.2 h, respectively. In data set [3], this molecule returned an IC50 of 3.6 µM.

Regarding `[2H]C([2H])([2H])N(C[C@H]1CCCC[C@]1(O)c1cccc(O)c1)C([2H])([2H])[2H]`, the half-life in data set [1] was 12.4 h; in data set [2], 27.5 h. The same molecule registered an IC50 in data set [3] of 6.7 µM.

Turning to `[2H]C([2H])([2H])N(C[C@H]1CCCC[C@]1(O)c1cccc(OC)c1)C([2H])([2H])[2H]`, the half-life in data set [1] is 9.12 h; in data set [2], 14.2 h. For the same molecule, the IC50 in data set [3] amounted to 3.2 µM.

Consider `CN(C)C[C@H]1CCCC[C@]1(O)c1cccc(O)c1` [O-DESMETHYL TRAMADOL], for which the half-life in data set [1] was determined as 47 h; in data set [2], 26 h. For the same molecule, the IC50 in data set [3] was greater than 10 µM.

These data come from ChEMBL document CHEMBL1149431 (Bioorg Med Chem Lett, 2006).
